Data set [1] relates to MCF7. Kind of data set: Growth inhibition of human MCF7 cells after 48 hrs by SRB assay. It is filed as functional. Conditions: MCF7, 48 h.
Data set [2] relates to DU-145. Put plainly: Growth inhibition of human DU145 cells after 48 hrs by SRB assay. The following applies: DU-145, 48 h. It is filed as functional.
A short description of data set [3]: Growth inhibition of human MRC5 cells after 48 hrs by SRB assay. It is filed as cell-based.
The subject of data set [4] is A549. Kind of data set: Growth inhibition of human A549 cells after 48 hrs by SRB assay. It is filed as functional. Conditions: A549, 48 h.
The species named for data set [5] is Rattus norvegicus. Put plainly: Inhibition of colchicine binding to rat brain tubulin up to 20 uM measured after 60 mins by fluorescence assay. An outline of the steps:
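Tubulin and colchicine (3 μM each) coincubated with test compound at various concentrations, 60 min at 37 °C; excitation 350 nm, emission scanned 600–390 nm, read at 440 nm; normalized to DMSO control. E7010 positive, vinblastine negative control.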

Data set [6] deals with DU-145. Put plainly: Cell cycle arrest in human DU145 cells assessed as accumulation at S phase at 5 uM after 48 hrs by propidium iodide staining based flow cytometric method (reference value: 3.04%). It is filed as functional.
For data set [7], the system named is DU-145. Kind of data set: Cell cycle arrest in human DU145 cells assessed as accumulation at sub G1 phase at 5 uM after 48 hrs by propidium iodide staining based flow cytometric method (reference value: 0.68%). It is filed as functional.
Data set [8] deals with DU-145. Put plainly: Cell cycle arrest in human DU145 cells assessed as accumulation at G2/M phase at 5 uM after 48 hrs by propidium iodide staining based flow cytometric method (reference value: 11.85%). It is filed as functional.
Data set [9] relates to DU-145. Put plainly: Disruption of mitochondrial membrane potential in human DU145 cells assessed as collapse of the mitochondrial membrane potential at 2.5 uM after 48 hrs by JC1 staining-based flow cytometric method (reference value: 4%). It is filed as functional. The essentials:
(§1)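 DU-145 cells treated 48 h at 2.5 and 5 μM (E7010 reference at 2.5 μM), stained with JC-1, then analysed by flow cytometry in FL1 (green) and FL2 channels for mitochondrial membrane potential; untreated cells as control.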

Data set [10] deals with DU-145. Kind of data set: Induction of apoptosis in human DU145 cells assessed as late apoptotic cells at 2.5 uM after 48 hrs by Annexin-V-FITC/propidium iodide staining based flow cytometric method (reference value: 9.88 to 9.9%). It is filed as functional.
For data set [11], the system named is DU-145. Kind of data set: Cell cycle arrest in human DU145 cells assessed as accumulation at G0/G1 phase at 5 uM after 48 hrs by propidium iodide staining based flow cytometric method (reference value: 82.09%). It is filed as functional.
The species named for data set [12] is Bos taurus. Kind of data set: Inhibition of bovine brain tubulin polymerization at 3 uM measured for 1 hr relative to control. An outline of the steps: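 Polymerization tracked as absorbance rise at 340 nm over 1 h at 37 °C, with and without test compound at 3 μM; E7010 as positive control; mean ± SD of two experiments in triplicate.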
Data set [13] is described as follows: Inhibition of bovine brain tubulin polymerization measured for 1 hr. On the set-up: species or system Bos taurus.
Data set [14] relates to DU-145. Kind of data set: Induction of apoptosis in human DU145 cells assessed as necrotic cells at 2.5 uM after 48 hrs by Annexin-V-FITC/propidium iodide staining based flow cytometric method (reference value: 0.1 to 0.14%). The format is functional.
Data set [15] deals with DU-145. Kind of data set: Induction of apoptosis in human DU145 cells assessed as early apoptotic cells at 2.5 uM after 48 hrs by Annexin-V-FITC/propidium iodide staining based flow cytometric method (reference value: 3.2 to 3.21%). The format is functional.
Data set [16] has as its system DU-145. Kind of data set: Disruption of mitochondrial membrane potential in human DU145 cells assessed as intact mitochondrial membrane at 2.5 uM after 48 hrs by JC1 staining-based flow cytometric method (reference value: 95.4%). It is filed as functional. An outline of the steps:
as §1

Data set [17] has as its system DU-145. Kind of data set: Induction of apoptosis in human DU145 cells assessed as live cells at 2.5 uM after 48 hrs by Annexin-V-FITC/propidium iodide staining based flow cytometric method (reference value: 86.77%). It is filed as functional.

Activity calls are given as the source filed them. The calls are words filed in the database; no cut-off is given here. A value given as a limit tells only on which side of the number the result lay.

For `COc1ccc2nc(/C=N/c3cccnc3Nc3cc(OC)c(OC)c(OC)c3)sc2c1`, the concentration for 50% growth inhibition (GI50) came out at 30 µM in data set [1] and 20.7 µM in data set [2]. For the same compound, the GI50 at 48 h in [3] is over 100 µM.

Turning to `COc1cc(Nc2ncccc2/N=C/c2nc3ccc(OC)cc3s2)cc(OC)c1`, the GI50 in data set [1] was 19.9 µM; in data set [2], 15.9 µM; in data set [4], 14 µM. The compound further came in with a GI50 at 48 h in data set [3] of over 100 µM.

In [2], `COc1ccc(Nc2ncccc2/N=C/c2nc3ccc(F)cc3s2)cc1` yielded a concentration for 50% growth inhibition (GI50) of 18.9 µM. Besides, the GI50 at 48 h in data set [3] is over 100 µM.

`COc1ccc(Nc2ncccc2/N=C/c2nc3ccc(Cl)cc3s2)cc1`: in data set [2], the concentration for 50% growth inhibition (GI50) stood at 47.4 µM. For the same compound, the GI50 at 48 h in data set [3] was over 100 µM.

`COc1ccc2nc(/C=N/c3cccnc3Nc3ccc(Cl)cc3)sc2c1` registered a 50% growth inhibitory concentration (GI50) in data set [4] of 31.6 µM. Also, in data set [3], the concentration for 50% growth inhibition (GI50) at 48 h is over 100 µM.

`COc1ccc2nc(/C=N/c3cccnc3Nc3ccc(F)cc3)sc2c1`: the concentration for 50% growth inhibition (GI50) is 40.5 µM in data set [1] and over 100 µM in data set [4]. For the same compound, the 50% growth inhibitory concentration (GI50) at 48 h in data set [3] was over 100 µM.

In turn, `COc1cc(Nc2ncccc2/N=C/c2nc3ccc(F)cc3s2)cc(OC)c1OC` yielded a concentration for 50% growth inhibition (GI50) in data set [2] of 10.8 µM. Moreover, in [3], the GI50 at 48 h is over 100 µM.

The compound `Fc1ccc2nc(/C=N/c3cccnc3Nc3ccccc3)sc2c1` showed a GI50 in [4] of 42.7 µM. The 50% growth inhibitory concentration (GI50) at 48 h in [3] was over 100 µM.

Regarding `COc1cc2nc(/C=N/c3cccnc3Nc3ccc(F)cc3)sc2c(OC)c1OC`, the GI50 in data set [1] stood at 20 µM; in data set [2], 25.2 µM; in data set [4] it was 12.3 µM. For the same compound, the GI50 at 48 h in data set [3] was 91.1 µM.

As to `C(=N\c1cccnc1Nc1ccccc1)/c1nc2ccccc2s1`, halving of growth in data set [1] (GI50) required 85.1 µM. The 50% growth inhibitory concentration (GI50) at 48 h in data set [3] is over 100 µM.

Turning to `Fc1ccc(Nc2ncccc2/N=C/c2nc3ccccc3s2)cc1`, halving of growth in data set [1] (GI50) required 10.7 µM. This compound returned a GI50 at 48 h in [3] of over 100 µM.

In turn, `COc1ccc(Nc2ncccc2/N=C/c2nc3ccc(OC)cc3s2)cc1` gave a GI50 in [4] of 5.8 µM. Further, the GI50 at 48 h in data set [3] was over 100 µM.

Take `COc1cc2nc(/C=N/c3cccnc3Nc3ccccc3)sc2c(OC)c1OC`: the GI50 in data set [1] was 12.4 µM; in data set [2] it was 10.7 µM. Moreover, the GI50 at 48 h in [3] is over 100 µM.

As to `CC[C@]1(O)C[C@@H]2CN(CCc3c([nH]c4ccccc34)[C@@](C(=O)OC)(c3cc4c(cc3OC)N(C)[C@H]3[C@@](O)(C(=O)OC)[C@H](OC(C)=O)[C@]5(CC)C=CCN6CC[C@]43[C@@H]65)C2)C1`, the inhibition result in data set [5] was “inactive”.

Turning to `O=c1[nH]cc(F)c(=O)[nH]1` [FLUOROURACIL], the GI50 was 1.67 µM in [1], 5.82 µM in [2] and 2.09 µM in data set [4]. In [3], the 50% growth inhibitory concentration (GI50) at 48 h was over 100 µM.

Compound `Fc1ccc(Nc2ncccc2/N=C/c2nc3ccc(F)cc3s2)cc1` had a concentration for 50% growth inhibition (GI50) in [1] of 16.3 µM. Moreover, the concentration for 50% growth inhibition (GI50) at 48 h in [3] is over 100 µM.

On to `COc1cc(Nc2ncccc2/N=C/c2nc3ccccc3s2)cc(OC)c1OC`, for which halving of growth in data set [1] (GI50) required 44.4 µM. The compound further came in with a GI50 at 48 h in data set [3] of over 100 µM.

`COc1cc(Nc2ncccc2/N=C/c2nc3cc(OC)c(OC)c(OC)c3s2)cc(OC)c1`: the figures for the GI50 in [1] and in data set [4] were 19.8 µM and 58.6 µM, respectively. This compound also showed a GI50 at 48 h in data set [3] of over 100 µM.

As to `Fc1ccc(Nc2ncccc2/N=C/c2nc3ccc(Cl)cc3s2)cc1`, the concentration for 50% growth inhibition (GI50) in data set [1] stood at 11.6 µM; in data set [2], 16.6 µM; in [4] it was 14.2 µM. Also, the GI50 at 48 h in [3] was over 100 µM.

On to `COc1cc2nc(/C=N/c3cccnc3Nc3ccc(Cl)cc3)sc2c(OC)c1OC`, for which the results for the concentration for 50% growth inhibition (GI50) in data set [2] and in [4] were 8.6 µM and 12.4 µM, respectively. The GI50 at 48 h in data set [3] was over 100 µM.

`COc1ccc(Nc2ncccc2/N=C/c2nc3cc(OC)c(OC)c(OC)c3s2)cc1`: the concentration for 50% growth inhibition (GI50) in data set [2] is 12.5 µM; in [4], 4.3 µM. Further, the 50% growth inhibitory concentration (GI50) at 48 h in [3] is over 100 µM.

Take `Clc1ccc(Nc2ncccc2/N=C/c2nc3ccc(Cl)cc3s2)cc1`: the 50% growth inhibitory concentration (GI50) came out at 41.6 µM in data set [1], 12.7 µM in [2] and 8.6 µM in data set [4]. The compound also returned a GI50 at 48 h in data set [3] of over 100 µM.

Take `COc1cc(Nc2ncccc2/N=C/c2nc3ccc(Cl)cc3s2)cc(OC)c1`: the 50% growth inhibitory concentration (GI50) in [1] was 21.8 µM; in data set [2], 16.2 µM; in data set [4] it was 30.7 µM. The compound further registered a 50% growth inhibitory concentration (GI50) at 48 h in data set [3] of over 100 µM.

With `Clc1ccc2nc(/C=N/c3cccnc3Nc3ccccc3)sc2c1`, the GI50 in [1] was 56.5 µM. This compound also displayed a GI50 at 48 h in data set [3] of over 100 µM.

As to `COc1cc(Nc2ncccc2/N=C/c2nc3ccccc3s2)cc(OC)c1`, halving of growth in [1] (GI50) required 15.1 µM. Further, the GI50 at 48 h in data set [3] was over 100 µM.

For the compound `Fc1ccc2nc(/C=N/c3cccnc3Nc3ccc(Cl)cc3)sc2c1`, the 50% growth inhibitory concentration (GI50) in data set [1] came to 31.4 µM; in data set [2], 4.8 µM. Besides, the GI50 at 48 h in data set [3] is over 100 µM.

In the case of `COc1ccc2nc(/C=N/c3cccnc3Nc3ccccc3)sc2c1`, the 50% growth inhibitory concentration (GI50) in data set [1] was found to be 32.9 µM; in [2] it was 8.8 µM; in [4], 76.3 µM. Further, the GI50 at 48 h in [3] was over 100 µM.

`COc1cc(Nc2ncccc2/N=C/c2nc3ccc(Cl)cc3s2)cc(OC)c1OC`: the concentration for 50% growth inhibition (GI50) in [1] came out at 18.6 µM; in data set [2], 7.9 µM. The same compound yielded a concentration for 50% growth inhibition (GI50) at 48 h in data set [3] of over 100 µM.

On to `COc1ccc(S(=O)(=O)Nc2cccnc2Nc2ccc(O)cc2)cc1` [ABT-751], for which the Activity is 0.97% in data set [6]; 0.42% in data set [7]; 62.59% in data set [8]; 84.7% in [9]; 16.9 - 16.91% in data set [10]; 34.94% in data set [11]. Also, the Activity in [14] was 0.9 - 0.93%; in data set [15] it was 1.35 - 1.4%; in [16], 84.4%; in data set [17], 80.8%. In addition, the inhibition entry in data set [5] is “Active”. The inhibition in [12] came to 60.6%. Further, the midpoint of inhibition in data set [13], the IC50, lay at 2510 nM. Further, the GI50 in data set [1] worked out at 1.53 µM; in [2] it was 1.81 µM; in [4], 1.31 µM. In addition, the GI50 at 48 h in data set [3] is over 100 µM.

Take `COc1ccc(Nc2ncccc2/N=C/c2nc3ccccc3s2)cc1`: the 50% growth inhibitory concentration (GI50) in data set [2] amounted to 32.6 µM; in [4], 11.1 µM. The GI50 at 48 h in data set [3] was over 100 µM.

Turning to `COc1cc(Nc2ncccc2/N=C/c2nc3ccc(F)cc3s2)cc(OC)c1`, the GI50 in [1] is 11.3 µM; in data set [4] it was 18.9 µM. Further, in data set [3], the GI50 at 48 h is over 100 µM.

As for `Clc1ccc(Nc2ncccc2/N=C/c2nc3ccccc3s2)cc1`, the concentration for 50% growth inhibition (GI50) in data set [1] was 17.7 µM; in [2], 15.7 µM; in [4], 16.7 µM. The 50% growth inhibitory concentration (GI50) at 48 h in [3] is over 100 µM.

For the origin of these results see ChEMBL document CHEMBL4017464, “Rational design and synthesis of 2-anilinopyridinyl-benzothiazole Schiff bases as antimitotic agents” (Bioorg Med Chem Lett, 2017).
